Source: ChEMBL document CHEMBL3102840, “Synthesis and anti-proliferative activity of aromatic substituted 5-((1-benzyl-1H-indol-3-yl)methylene)-1,3-dimethylpyrimidine-2,4,6(1H,3H,5H)-trione analogs against human tumor cell lines” (2014)

Tests used:
Assay type in all cases: functional
[1] = system: TK-10; experiment: Cytotoxicity against human TK10 cells after 48 hrs by SRB assay; conditions: TK-10, 48 h; for CC50: read-out: LC50 (the source's name)
Outline: (§1)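 Five-dose run from the sixty-line panel, at 10−4, 10−5, 10−6, 10−7 and 10−8 M. SRB-stain OD is read just before compound addition, after 48 hrs of exposure, and in vehicle controls, giving percentage growth; negative growth indicates cytotoxicity. GI50 is the concentration giving 50% reduction in net protein increase versus control cells. LC50 is the concentration lethal to 50% of cells.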

[2] = system: SK-MEL-2; experiment: Cytotoxicity against human SK-MEL-2 cells after 48 hrs by SRB assay; conditions: SK-MEL-2, 48 h; outline: as §1
[3] = system: COLO 205; experiment: Cytotoxicity against human COLO205 cells after 48 hrs by SRB assay; conditions: COLO 205, 48 h; for CC50: read-out: LC50 (the source's name); outline: as §1
[4] = system: UACC-62; experiment: Cytotoxicity against human UACC62 cells after 48 hrs by SRB assay; conditions: UACC-62, 48 h; outline: as §1
[5] = system: LOX IMVI; experiment: Cytotoxicity against human LOXIMVI cells after 48 hrs by SRB assay; conditions: for CC50: read-out: LC50 (the source's name); outline: as §1
[6] = system: SK-OV-3; experiment: Cytotoxicity against human SKOV3 cells after 48 hrs by SRB assay; conditions: SK-OV-3, 48 h; outline: as §1
[7] = system: K562; experiment: Cytotoxicity against human K562 cells after 48 hrs by SRB assay; conditions: K562, 48 h; for CC50: read-out: LC50 (the source's name); outline: as §1
[8] = system: MDA-MB-468; experiment: Cytotoxicity against human MDA-MB-468 cells assessed as growth inhibition at 10 uM after 48 hrs by SRB assay; conditions: MDA-MB-468, 48 h, read-out: GI
Outline: (§2)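 Single-dose screen at 10µM across the sixty-cell-line panel. Percentage growth is derived from SRB-stain OD taken just before compound exposure, after 48 hrs exposure, and in vehicle-treated controls. Negative values indicate cytotoxicity.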

[9] = system: T47D; experiment: Cytotoxicity against human T47D cells after 48 hrs by SRB assay; outline: as §1
[10] = system: NCI-H226; experiment: Cytotoxicity against human NCI-H226 cells assessed as growth inhibition at 10 uM after 48 hrs by SRB assay; conditions: NCI-H226, 48 h, read-out: GI; outline: as §2
[11] = system: A498; experiment: Cytotoxicity against human A498 cells after 48 hrs by SRB assay; conditions: A498, 48 h; outline: as §1
[12] = system: 786-0; experiment: Cytotoxicity against human 786-0 cells after 48 hrs by SRB assay; conditions: 786-0, 48 h; outline: as §1
[13] = system: HOP-62; experiment: Cytotoxicity against human HOP62 cells after 48 hrs by SRB assay; conditions: HOP-62, 48 h; for CC50: read-out: LC50 (the source's name); outline: as §1
[14] = system: OVCAR-8; experiment: Cytotoxicity against human OVCAR8 cells after 48 hrs by SRB assay; conditions: OVCAR-8, 48 h; for CC50: read-out: LC50 (the source's name); outline: as §1
[15] = system: HCT-116; experiment: Cytotoxicity against human HCT116 cells after 48 hrs by SRB assay; conditions: HCT-116, 48 h; outline: as §1
[16] = system: MDA-MB-468; experiment: Cytotoxicity against human MDA-MB-468 cells after 48 hrs by SRB assay; conditions: MDA-MB-468, 48 h; outline: as §1
[17] = Cytotoxicity against human NCI-ADR-RES cells after 48 hrs by SRB assay; conditions: for CC50: read-out: LC50 (the source's name); outline: as §1
[18] = system: MCF7; experiment: Cytotoxicity against human MCF7 cells after 48 hrs by SRB assay; conditions: MCF7, 48 h; outline: as §1
[19] = Cytotoxicity against human UACC257 cells after 48 hrs by SRB assay; conditions: UACC-257, 48 h; for CC50: read-out: LC50 (the source's name); outline: as §1
[20] = system: MDA-MB-231; experiment: Cytotoxicity against human MDA-MB-231 cells after 48 hrs by SRB assay; conditions: MDA-MB-231, 48 h; for CC50: read-out: LC50 (the source's name); outline: as §1
[21] = system: SW-620; experiment: Cytotoxicity against human SW620 cells after 48 hrs by SRB assay; conditions: SW-620, 48 h; for CC50: read-out: LC50 (the source's name); outline: as §1
[22] = system: MDA-MB-435; experiment: Cytotoxicity against human MDA-MB-435 cells after 48 hrs by SRB assay; conditions: MDA-MB-435, 48 h; outline: as §1
[23] = system: NCI-H460; experiment: Cytotoxicity against human NCI-H460 cells after 48 hrs by SRB assay; conditions: NCI-H460, 48 h; for CC50: read-out: LC50 (the source's name); outline: as §1
[24] = system: A498; experiment: Cytotoxicity against human A498 cells assessed as growth inhibition at 10 uM after 48 hrs by SRB assay; conditions: A498, 48 h, read-out: GI; outline: as §2
[25] = system: TK-10; experiment: Cytotoxicity against human TK10 cells assessed as growth inhibition at 10 uM after 48 hrs by SRB assay; conditions: TK-10, 48 h, read-out: GI; outline: as §2
[26] = system: SF-295; experiment: Cytotoxicity against human SF295 cells after 48 hrs by SRB assay; conditions: SF-295, 48 h; outline: as §1
[27] = system: SN12C; experiment: Cytotoxicity against human SN12C cells after 48 hrs by SRB assay; conditions: for CC50: read-out: LC50 (the source's name); outline: as §1
[28] = system: RXF 393; experiment: Cytotoxicity against human RXF393 cells after 48 hrs by SRB assay; conditions: RXF 393, 48 h; outline: as §1
[29] = system: SNB-19; experiment: Cytotoxicity against human SNB19 cells after 48 hrs by SRB assay; conditions: SNB-19, 48 h; outline: as §1
[30] = system: NCI-H23; experiment: Cytotoxicity against human NCI-H23 cells after 48 hrs by SRB assay; conditions: NCI-H23, 48 h; outline: as §1
[31] = system: NCI-H226; experiment: Cytotoxicity against human NCI-H226 cells after 48 hrs by SRB assay; conditions: NCI-H226, 48 h; for CC50: read-out: LC50 (the source's name); outline: as §1
[32] = system: BT-549; experiment: Cytotoxicity against human BT549 cells after 48 hrs by SRB assay; conditions: BT-549, 48 h; for CC50: read-out: LC50 (the source's name); outline: as §1
[33] = system: SK-MEL-5; experiment: Cytotoxicity against human SK-MEL-5 cells after 48 hrs by SRB assay; conditions: SK-MEL-5, 48 h; outline: as §1
[34] = system: IGROV-1; experiment: Cytotoxicity against human IGROV1 cells after 48 hrs by SRB assay; conditions: IGROV-1, 48 h; for CC50: read-out: LC50 (the source's name); outline: as §1
[35] = system: SR; experiment: Cytotoxicity against human SR cells after 48 hrs by SRB assay; outline: as §1
[36] = Cytotoxicity against human OVCAR5 cells after 48 hrs by SRB assay; conditions: OVCAR-5, 48 h; for CC50: read-out: LC50 (the source's name); outline: as §1
[37] = Cytotoxicity against human OVCAR5 cells assessed as growth inhibition at 10 uM after 48 hrs by SRB assay; conditions: OVCAR-5, 48 h, read-out: GI; outline: as §2

CN1C(=O)C(=Cc2cn(Cc3ccc(Cl)cc3)c3ccccc23)C(=O)N(C)C1=O
GI50 [1]: 0.18 µM | CC50 [1]: 50.4 µM | GI50 [2]: 2.84 µM | GI50 [3]: 2.78 µM | CC50 [3]: 29.5 µM | GI50 [4]: 2.06 µM | LC50 [4]: > 100 µM | GI50 [5]: 17.3 µM | CC50 [5]: > 100 µM | GI50 [6]: 6.08 µM | LC50 [6]: > 100 µM | CC50 [7]: > 100 µM | inhibition of growth at 10 µM [8]: -71% | GI50 [9]: 3.53 µM | LC50 [9]: > 100 µM | inhibition of growth at 10 µM [10]: -82% | GI50 [11]: 0.04 µM | LC50 [11]: 0.64 µM | GI50 [12]: 6.9 µM | LC50 [12]: > 100 µM | GI50 [13]: 10.7 µM | CC50 [13]: > 100 µM | GI50 [14]: 21.3 µM | CC50 [14]: > 100 µM | GI50 [15]: 4.47 µM | LC50 [15]: > 100 µM | GI50 [16]: 0.06 µM | LC50 [16]: 0.7 µM | GI50 [17]: 16.3 µM | CC50 [17]: > 100 µM | GI50 [18]: > 100 µM | LC50 [18]: > 100 µM | GI50 [19]: 2.01 µM | CC50 [19]: > 100 µM | GI50 [20]: 12.2 µM | CC50 [20]: > 100 µM | GI50 [21]: > 100 µM | CC50 [21]: > 100 µM | GI50 [22]: > 100 µM | LC50 [22]: > 100 µM | GI50 [23]: 0.4 µM | CC50 [23]: > 100 µM | inhibition of growth at 10 µM [24]: -94% | inhibition of growth at 10 µM [25]: -26% | GI50 [26]: 1.21 µM | LC50 [26]: > 100 µM | GI50 [27]: 92.1 µM | CC50 [27]: > 100 µM | GI50 [28]: 12.5 µM | LC50 (lethal concentration, 50%) [28]: > 100 µM | GI50 [29]: 18.3 µM | LC50 [29]: > 100 µM | GI50 [30]: 10.2 µM | LC50 [30]: > 100 µM | GI50 [31]: 1.26 µM | CC50 [31]: > 100 µM | GI50 [32]: 12.5 µM | CC50 [32]: > 100 µM | GI50 [33]: > 100 µM | LC50 [33]: > 100 µM | GI50 [34]: 2.88 µM | CC50 [34]: > 100 µM | GI50 [35]: 70.3 µM | LC50 (lethal concentration, 50%) [35]: > 100 µM | GI50 [36]: 0.16 µM | CC50 [36]: > 100 µM | inhibition of growth at 10 µM [37]: -23%

Cc1ccc(Cn2cc(C=C3C(=O)N(C)C(=O)N(C)C3=O)c3ccccc32)cc1
GI50 [1]: 0.28 µM | CC50 [1]: > 100 µM | GI50 [2]: 3.36 µM | GI50 [3]: 1.89 µM | CC50 [3]: > 100 µM | GI50 [4]: 2.42 µM | LC50 [4]: > 100 µM | GI50 [5]: 27.8 µM | CC50 [5]: > 100 µM | GI50 [6]: 23.7 µM | LC50 [6]: > 100 µM | GI50 [7]: 2.23 µM | CC50 [7]: > 100 µM | inhibition of growth at 10 µM [8]: -62% | GI50 [9]: 5 µM | LC50 [9]: > 100 µM | inhibition of growth at 10 µM [10]: -63% | GI50 [11]: 0.12 µM | LC50 [11]: 0.69 µM | GI50 [12]: 22.1 µM | LC50 [12]: > 100 µM | GI50 [13]: 7.44 µM | CC50 [13]: > 100 µM | GI50 [14]: > 100 µM | CC50 [14]: > 100 µM | GI50 [15]: 5.45 µM | LC50 [15]: > 100 µM | GI50 [16]: 0.03 µM | LC50 [16]: 0.62 µM | GI50 [17]: 6.23 µM | CC50 [17]: > 100 µM | GI50 [18]: 6.76 µM | LC50 [18]: > 100 µM | GI50 [19]: 2.02 µM | CC50 [19]: > 100 µM | GI50 [20]: 13.6 µM | CC50 [20]: > 100 µM | CC50 [21]: > 100 µM | LC50 [22]: > 100 µM | GI50 [23]: 0.91 µM | CC50 [23]: > 100 µM | inhibition of growth at 10 µM [24]: -91% | inhibition of growth at 10 µM [25]: -4% | GI50 [26]: 2.02 µM | LC50 [26]: > 100 µM | GI50 [27]: > 100 µM | CC50 [27]: > 100 µM | GI50 [28]: 15.2 µM | LC50 (lethal concentration, 50%) [28]: > 100 µM | GI50 [29]: 26.8 µM | LC50 [29]: > 100 µM | GI50 [30]: 8.19 µM | LC50 [30]: > 100 µM | GI50 [31]: 1.95 µM | CC50 [31]: > 100 µM | GI50 [32]: 13.5 µM | CC50 [32]: > 100 µM | GI50 [33]: 9.17 µM | LC50 [33]: > 100 µM | GI50 [34]: 2.95 µM | CC50 [34]: > 100 µM | GI50 [35]: 1.89 µM | LC50 (lethal concentration, 50%) [35]: > 100 µM | GI50 [36]: 0.07 µM | CC50 [36]: > 100 µM | inhibition of growth at 10 µM [37]: -23%
